The text below walks through data of ChEMBL document CHEMBL1132613 (J Med Chem, 1999).

Several values for one entry are separate records, joined by “and”; a condition that tells them apart may be missing. Equal entries are not always repeated.

Common to all, as to format: functional
Test [1] relates to Rattus norvegicus. Kind of test: Percentage of animals failing to emit 50 lever presses within 15 min in rats at a compound dose of 0.02 mg/kg. An outline of the steps:
(§1)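 Two-lever drug discrimination in male Sprague–Dawley rats (200–220 g at start), trained against saline on LSD tartrate (0.08 mg/kg), DOI HCl (0.4 mg/kg) or LY293284 (0.025 mg/kg). FR50 food-pellet reinforcement, levers counterbalanced, 15-min sessions at 22–24 °C. %D is the share of tested rats not completing 50 lever presses within 15 min.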

The subject of test [2] is Rattus norvegicus. The experiment in a line: Percentage of animals failing to emit 50 lever presses within 15 min in rats at a compound dose of 0.027 mg/kg. An outline of the steps: as §1
Test [3] has as its system Rattus norvegicus. The experiment in a line: Percentage of animals failing to emit 50 lever presses within 15 min in rats at a compound dose of 0.005 mg/kg. An outline of the steps: as §1
The subject of test [4] is Rattus norvegicus. The experiment in a line: Percentage of animals failing to emit 50 lever presses within 15 min in rats at a compound dose of 0.01 mg/kg. An outline of the steps: as §1
In test [5] the test system is Rattus norvegicus. The experiment in a line: Percentage of animals emitting >80% of lever presses in rats at a compound dose of 0.030 uM/Kg. In outline:
(§2)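 Male Sprague–Dawley rats (200–220 g) in a two-lever, FR50 food-reinforced task. Rats were trained to discriminate saline from LSD tartrate (0.08 mg/kg), DOI HCl (0.4 mg/kg) or LY293284 (0.025 mg/kg) in 15-min sessions. %SDL is the share of rats making over 80% of presses on the drug lever. %D is the share failing to make 50 presses within 15 min. ED50 by Litchfield–Wilcoxon log-probit.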

Test [6] concerns Rattus norvegicus. The experiment in a line: Percentage of animals emitting >80% of lever presses in rats at a compound dose of 0.060 uM/Kg. In outline: as §2
For test [7], the system named is Rattus norvegicus. Kind of test: Percentage of animals emitting >80% of lever presses in rats at a compound dose of 0.080 uM/Kg. In outline: as §2
The test system of test [8] is Rattus norvegicus. The experiment in a line: Percentage of animals emitting >80% of lever presses in rats at a compound dose of 0.015 uM/Kg. In outline: as §2
Test [9] concerns the target 5-hydroxytryptamine receptor 2A (Rattus norvegicus) (UniProt P14842). Kind of test: Efficacy against 5-hydroxytryptamine 2A receptor.
In test [10] the test system is Rattus norvegicus. The experiment in a line: Percentage of animals failing to emit 50 lever presses within 15 min in at 0.01 mg/kg dose. In outline:
as §1

For test [11], the system named is Rattus norvegicus. Kind of test: Percentage of animals failing to emit 50 lever presses within 15 min in rats at 0.02 mg/kg dose. An outline of the steps:
as §1

Test [12] has as its system Rattus norvegicus. The experiment in a line: Percentage of animals failing to emit 50 lever presses within 15 min in rats at 0.04 mg/kg dose. An outline of the steps: as §1
In test [13] the test system is Rattus norvegicus. Kind of test: Percentage of animals failing to emit 50 lever presses within 15 min in rats at 0.08 mg/kg dose. An outline of the steps: as §1
The test system of test [14] is Rattus norvegicus. Kind of test: Percentage of animals emitting >80% of lever presses in rats at 0.01 mg/kg dose. An outline of the steps:
as §2

In test [15] the test system is Rattus norvegicus. Kind of test: Percentage of animals emitting >80% of lever presses in rats at 0.02 mg/kg dose. An outline of the steps: as §2
Test [16] deals with Rattus norvegicus. Kind of test: Percentage of animals emitting >80% of lever presses in rats at 0.04 mg/kg dose. An outline of the steps: as §2
The subject of test [17] is Rattus norvegicus. Kind of test: Percentage of animals emitting >80% of lever presses in rats at 0.08 mg/kg dose. In outline:
as §2

Chain of 5-hydroxytryptamine receptor 2A (Rattus norvegicus) (P14842 whole entry): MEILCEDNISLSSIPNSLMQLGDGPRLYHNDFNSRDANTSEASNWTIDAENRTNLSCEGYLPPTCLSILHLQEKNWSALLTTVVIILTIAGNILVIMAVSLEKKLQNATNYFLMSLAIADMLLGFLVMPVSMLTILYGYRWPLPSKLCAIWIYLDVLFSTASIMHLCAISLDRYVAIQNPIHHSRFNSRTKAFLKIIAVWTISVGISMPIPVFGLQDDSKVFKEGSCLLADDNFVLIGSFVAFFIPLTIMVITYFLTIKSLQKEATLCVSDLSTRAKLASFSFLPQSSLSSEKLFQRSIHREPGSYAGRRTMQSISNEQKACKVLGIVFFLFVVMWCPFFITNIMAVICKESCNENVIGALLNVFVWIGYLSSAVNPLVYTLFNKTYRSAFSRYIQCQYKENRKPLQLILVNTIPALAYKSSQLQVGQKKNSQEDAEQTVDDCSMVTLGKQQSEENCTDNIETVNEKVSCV

For the compound `CCCN(CCC)C1Cc2c[nH]c3ccc(C(C)=O)c(c23)C1` (configuration not stated) [LY-293284], the D in the test on Rattus norvegicus [1] was 0%; in the test on Rattus norvegicus [2], 27%; in the test on Rattus norvegicus [3], 8%; in the test on Rattus norvegicus [4] it was 0%. Moreover, the SDL in the test on Rattus norvegicus [5] is 45%; in the test on Rattus norvegicus [6] it was 83%; in the test on Rattus norvegicus [7], 100%; in the test on Rattus norvegicus [8], 9%.
The term ED50 denotes the dose that gives a 50% effect, or the effect in half of the subjects. A higher ED50 goes with a need for a large dose. As for `CCN(CC)C(=O)[C@@H]1C=C2c3cccc4[nH]cc(c34)C[C@H]2N(C)C1` [LYSERGIDE], the ED50 in test [9] is 0.037 µmol.kg-1 and 0.016 mg/kg. Also, the D was 0% in the test on Rattus norvegicus [10], 7% in the test on Rattus norvegicus [11], 0% in the test on Rattus norvegicus [12] and 0% with Rattus norvegicus [13]. The SDL is recorded as 31% in the test with Rattus norvegicus [14], 62% with Rattus norvegicus [15], 81% in the test with Rattus norvegicus [16] and 100% with Rattus norvegicus [17].
